From ChEMBL document CHEMBL1137547, “Synthesis and antifungal activities of novel 2-aminotetralin derivatives” (2007)
≈ marks a conversion by molar mass, not a printed value.

What was measured:
Format in all cases: functional
Candida albicans = experiment: Antifungal activity against Candida albicans after 24 hrs
Method in brief: (§1)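 Candida yeasts were tested by NCCLS microdilution in RPMI 1640 buffered with 0.165 M MOPS and incubated at 35 °C. Compounds were dissolved in DMSO and serially diluted in medium. Isolates came from ATCC or the clinic. The MIC was read at 24 h as the lowest concentration achieving ≥80% growth inhibition versus the control.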

Candida parapsilosis = experiment: Antifungal activity against Candida parapsilosis after 24 hrs; settings: Lodderomyces parapsilosis; method in brief: as §1
Cryptococcus neoformans = experiment: Antifungal activity against Cryptococcus neoformans after 72 hrs
Method in brief: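 Cryptococcus neoformans was tested by NCCLS serial dilution in MOPS-buffered (0.165 M) RPMI 1640 at 35 °C. Compounds were dissolved in DMSO and diluted in medium. The MIC was read at 72 h as the lowest concentration giving turbidity inhibition of ≥80% relative to the growth control.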

Trichophyton rubrum = experiment: Antifungal activity against Trichophyton rubrum
Method in brief: (§2)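 Dermatophytes were tested by NCCLS serial dilution in RPMI 1640 with 0.165 M MOPS and incubated at 28 °C. Compounds were dissolved in DMSO and diluted in medium. Strains came from ATCC or clinical isolates. The MIC was read at 7 d as the lowest concentration reducing turbidity by ≥80% relative to the drug-free control.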

Fonsecaea compacta = experiment: Antifungal activity against Fonsecaea compacta
Method in brief: (§3)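 NCCLS broth serial dilution in RPMI 1640 buffered with 0.165 M MOPS. Compounds were dissolved in DMSO and serially diluted in medium. Strains came from ATCC or clinical isolates. The growth MIC for filamentous fungi was read at 7 d, taken as the lowest concentration giving ≥80% turbidity inhibition versus the growth control.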

Aspergillus fumigatus = experiment: Antifungal activity against Aspergillus fumigatus; method in brief: as §3
Microsporum = experiment: Antifungal activity against Microsporum gypseum; method in brief: as §2

Row | SMILES | MIC (Candida albicans) [µM] | MIC (Candida parapsilosis) [µM] | MIC (Cryptococcus neoformans) [µM] | MIC (Trichophyton rubrum) [µM] | MIC (Fonsecaea compacta) [µM] | MIC (Aspergillus fumigatus) [µM] | MIC (Microsporum) [µM]
1 | CCCCCCCCCCCCNC1CCc2cccc(OC)c2C1 (centres undefined) | 4 (≈ 1.38 µg/mL) | 16 (≈ 5.53 µg/mL) | 16 (≈ 5.53 µg/mL) | 4 (≈ 1.38 µg/mL) | 8 (≈ 2.76 µg/mL) | 32 (≈ 11.1 µg/mL) | 64 (≈ 22.1 µg/mL)
2 | CCCCCCCCCCCCNC1CCc2cc(O)ccc2C1 (centres undefined) | 1 (≈ 0.332 µg/mL) | 8 (≈ 2.65 µg/mL) | 2 (≈ 0.663 µg/mL) | 2 (≈ 0.663 µg/mL) | 4 (≈ 1.33 µg/mL) | > 64 | 8 (≈ 2.65 µg/mL)
3 | CCCCNC1CCc2c(O)cccc2C1 (centres undefined) | > 64 | > 64 | > 64 | 64 (≈ 14 µg/mL) | 64 (≈ 14 µg/mL) | > 64 | > 64
4 | CCCCNC1CCc2cc(O)ccc2C1 (centres undefined) | > 64 | > 64 | > 64 | 64 (≈ 14 µg/mL) | > 64 | > 64 | > 64
5 | CCCCCCCCCCCCNC1CCc2cccc(O)c2C1 (centres undefined) | 16 (≈ 5.3 µg/mL) | 32 (≈ 10.6 µg/mL) | 32 (≈ 10.6 µg/mL) | 4 (≈ 1.33 µg/mL) | 8 (≈ 2.65 µg/mL) | 32 (≈ 10.6 µg/mL) | > 64
6 | COc1cccc2c1CC(Nc1ccc(Cl)cc1)CC2 (centres undefined) | > 64 | > 64 | > 64 | > 64 | > 64 | > 64 | 32 (≈ 9.21 µg/mL)
7 | CCCCCCCCCCNC1CCc2cccc(OC)c2C1 (centres undefined) | 0.25 (≈ 0.0794 µg/mL) | 2 (≈ 0.635 µg/mL) | 1 (≈ 0.318 µg/mL) | 1 (≈ 0.318 µg/mL) | 1 (≈ 0.318 µg/mL) | 16 (≈ 5.08 µg/mL) | 2 (≈ 0.635 µg/mL)
8 | CCCCCCCCCCCCNC1CCc2ccc(O)cc2C1 (centres undefined) | 16 (≈ 5.3 µg/mL) | > 64 | 32 (≈ 10.6 µg/mL) | 1 (≈ 0.332 µg/mL) | 32 (≈ 10.6 µg/mL) | > 64 | 4 (≈ 1.33 µg/mL)
9 | CCCCCCCCNC1CCc2c(cccc2OC)C1 (centres undefined) | 8 (≈ 2.32 µg/mL) | 16 (≈ 4.63 µg/mL) | 16 (≈ 4.63 µg/mL) | 8 (≈ 2.32 µg/mL) | 4 (≈ 1.16 µg/mL) | 16 (≈ 4.63 µg/mL) | > 64
10 | CCCCCCCCNC1CCc2ccc(OC)cc2C1 (centres undefined) | 1 (≈ 0.289 µg/mL) | 32 (≈ 9.26 µg/mL) | 16 (≈ 4.63 µg/mL) | 4 (≈ 1.16 µg/mL) | 4 (≈ 1.16 µg/mL) | 64 (≈ 18.5 µg/mL) | 8 (≈ 2.32 µg/mL)
11 | CCCCNC1CCc2cccc(OC)c2C1 (centres undefined) | > 64 | > 64 | > 64 | 16 (≈ 3.73 µg/mL) | 0.25 (≈ 0.0583 µg/mL) | 64 (≈ 14.9 µg/mL) | 32 (≈ 7.47 µg/mL)
12 | Oc1ccc2c(c1)CCC(Nc1ccc(Cl)cc1)C2 (centres undefined) | > 64 | 32 (≈ 8.76 µg/mL) | 16 (≈ 4.38 µg/mL) | 0.25 (≈ 0.0684 µg/mL) | 32 (≈ 8.76 µg/mL) | 64 (≈ 17.5 µg/mL) | 4 (≈ 1.1 µg/mL)
13 | COc1cccc2c1CCC(N)C2 (centres undefined) | > 64 | > 64 | > 64 | 8 (≈ 1.42 µg/mL) | 64 (≈ 11.3 µg/mL) | > 64 | > 64
14 | COc1cccc2c1CC(N)CC2 (centres undefined) | > 64 | > 64 | > 64 | 64 (≈ 11.3 µg/mL) | > 64 | > 64 | > 64
15 | CCCCCCCCCCCCNC1CCc2cc(OC)ccc2C1 (centres undefined) | 4 (≈ 1.38 µg/mL) | 32 (≈ 11.1 µg/mL) | 4 (≈ 1.38 µg/mL) | 4 (≈ 1.38 µg/mL) | 64 (≈ 22.1 µg/mL) | > 64 | > 64
16 | CCCCCCCCCCCCNC1CCc2c(O)cccc2C1 (centres undefined) | 4 (≈ 1.33 µg/mL) | > 64 | > 64 | 32 (≈ 10.6 µg/mL) | > 64 | > 64 | 2 (≈ 0.663 µg/mL)
17 | CCCCNC1CCc2cc(OC)ccc2C1 (centres undefined) | 64 (≈ 14.9 µg/mL) | > 64 | 64 (≈ 14.9 µg/mL) | 64 (≈ 14.9 µg/mL) | > 64 | > 64 | > 64
18 | CCCCNC1CCc2ccc(O)cc2C1 (centres undefined) | > 64 | > 64 | > 64 | > 64 | 64 (≈ 14 µg/mL) | > 64 | 64 (≈ 14 µg/mL)
19 | CCCCCCCCNC1CCc2ccc(O)cc2C1 (centres undefined) | 4 (≈ 1.1 µg/mL) | 32 (≈ 8.81 µg/mL) | 16 (≈ 4.41 µg/mL) | 8 (≈ 2.2 µg/mL) | 8 (≈ 2.2 µg/mL) | > 64 | 4 (≈ 1.1 µg/mL)
20 | CCCCCCCCCNC1CCc2ccc(O)cc2C1 (centres undefined) | 1 (≈ 0.289 µg/mL) | 16 (≈ 4.63 µg/mL) | 8 (≈ 2.32 µg/mL) | 4 (≈ 1.16 µg/mL) | 8 (≈ 2.32 µg/mL) | 64 (≈ 18.5 µg/mL) | 8 (≈ 2.32 µg/mL)
21 | Oc1cccc2c1CCC(Nc1ccc(Cl)cc1)C2 (centres undefined) | 2 (≈ 0.548 µg/mL) | 8 (≈ 2.19 µg/mL) | 8 (≈ 2.19 µg/mL) | 2 (≈ 0.548 µg/mL) | 16 (≈ 4.38 µg/mL) | 64 (≈ 17.5 µg/mL) | 0.5 (≈ 0.137 µg/mL)
22 | COc1ccc2c(c1)CC(N)CC2 (centres undefined) | > 64 | > 64 | > 64 | 64 (≈ 11.3 µg/mL) | > 64 | > 64 | > 64
